Laboratory results reported in ChEMBL document CHEMBL2406957, “C-(α-d-Glucopyranosyl)-phenyldiazomethanes-irreversible inhibitors of α-glucosidase” (Bioorg Med Chem, 2013).
Each block holds one compound with its values, some of them ahead of it. The source made the active and inactive calls. The rule behind the calls is not given here.

Tests used:
Saccharomyces cerevisiae [1] = assay: Inhibition of Saccharomyces cerevisiae alpha-glucosidase using PNPG as substrate at 60 uM incubated for 40 mins prior to substrate addition measured after 5 mins by spectrophotometry relative to control
In short: (§1)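 Enzyme (final 4 µg/mL, 0.064 µM) incubated 40 min at 30 °C in pH 7.5 buffer with compound at final 0.01–0.08 mM. Aliquot then added to 2 mM PNPG in pH 6.8 buffer for 5 min at 30 °C. Reaction quenched with Na2CO3, p-nitrophenolate read at 400 nm. Residual activity expressed relative to enzyme control.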

[2] = Reversible inhibition of Saccharomyces cerevisiae alpha-glucosidase using PNPG as substrate
[3] = Irreversible inhibition of Saccharomyces cerevisiae alpha-glucosidase using PNPG as substrate by Kitz-Wilson plot analysis
In short: (§2)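 Yeast α-glucosidase (final 4 µg/mL, 0.064 µM) preincubated at 30 °C in pH 7.5 Tris–HCl with inhibitor at final 0.01–0.08 mM. Aliquots taken at 5–40 min into 2 mM PNPG (pH 6.8), 5 min at 30 °C, Na2CO3 quench, A400. Activity as % of no-inhibitor control. kobs from first-order fits; Ki and ki from double-reciprocal Kitz–Wilson replot.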

[4] = Inhibition of Saccharomyces cerevisiae alpha-glucosidase using PNPG as substrate incubated for 40 mins prior to substrate addition measured after 5 mins by spectrophotometry; in short: as §1
Saccharomyces cerevisiae [5] = assay: Irreversible inhibition of Saccharomyces cerevisiae alpha-glucosidase using PNPG as substrate at 0.04 mM incubated for 5 to 40 mins prior to substrate addition measured after 5 mins by spectrophotometry in presence of (2R,3R,4R,5S,6R)-2-((R)-amino(phenyl)methyl)-6-(hydroxymethyl)tetrahydro-2H-pyran-3,4,5-triol
[6] = Half life of the compound in buffer at 50 uM at pH 3.0 by UV-vis spectrophotometric analysis; type: physicochemical
In short: (§3)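 Isolated diazo compound dissolved at 50 μM in buffer of set pH (7.0 down to 3.0) in a cuvette; UV spectra scanned 190–350 nm every 30 s at room temperature until no further change. Blue shift of λmax followed; decay fitted to a single exponential, t1/2 = t1 ln2.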

Saccharomyces cerevisiae [7] = assay: Irreversible inhibition of Saccharomyces cerevisiae alpha-glucosidase using PNPG as substrate assessed as residual enzyme activity incubated for 5 to 40 mins prior to substrate addition measured after 5 mins by spectrophotometry; in short: as §2
[8] = Half life of the compound in buffer at 50 uM at pH 4.0 by UV-vis spectrophotometric analysis; type: physicochemical; in short: as §3
[9] = Half life of the compound in buffer at 50 uM at pH 5.0 by UV-vis spectrophotometric analysis; type: physicochemical; in short: as §3
[10] = Half life of the compound in buffer at 50 uM at pH 6.0 by UV-vis spectrophotometric analysis; type: physicochemical; in short: as §3
[11] = Chemical stability of the compound in neutral media at 50 uM at pH 7.0 by UV-vis spectrophotometric analysis; type: physicochemical; conditions: buffer, pH 7, 50 µM; in short: as §3

- inhibition (Saccharomyces cerevisiae [1]): 40%
SMILES: N#Cc1ccc(C[C@H]2O[C@H](CO)[C@@H](O)[C@H](O)[C@H]2O)cc1

- Ki [2]: 1.1 µM
SMILES: N[C@H](c1ccccc1)[C@H]1O[C@H](CO)[C@@H](O)[C@H](O)[C@H]1O

- Ki [3]: 2160 µM
- IC50 [4]: 20.6 µM
- inhibition (Saccharomyces cerevisiae [1]): 90%
- inhibition (Saccharomyces cerevisiae [5]): inactive
- half-life at 50 µM [6]: 0.183 min
- inhibition (Saccharomyces cerevisiae [7]): Dose-dependent effect
- half-life at 50 µM [8]: 0.483 min
- half-life at 50 µM [9]: 2.35 min
- half-life at 50 µM [10]: 4.2 min
- Stability [11]: Stable
SMILES: N#Cc1ccc(C(=[N+]=[N-])[C@H]2O[C@H](CO)[C@@H](O)[C@H](O)[C@H]2O)cc1

- inhibition (Saccharomyces cerevisiae [1]): 40%
SMILES: N#Cc1ccc([C@H](O)[C@H]2O[C@H](CO)[C@@H](O)[C@H](O)[C@H]2O)cc1
